ChEMBL document CHEMBL1166013, “Pharmacophore and structure-activity relationships of integrase inhibition within a dual inhibitor scaffold of HIV reverse transcriptase and integrase” (Bioorg Med Chem, 2010)
The source made the active and inactive calls. No cut-off for these calls is given here.

How the values were obtained:
[1] = biological target: Human immunodeficiency virus type 1 reverse transcriptase (Human immunodeficiency virus 1, UniProt Q72547); experiment: Inhibition of HIV 3B reverse transcriptase using [3H]TTP as a tracer by scintillation counting
[2] = biological target: Human immunodeficiency virus type 1 integrase (Human immunodeficiency virus 1, UniProt Q7ZJM1); experiment: Inhibition of HIV 3B integrase strand transfer activity
Human immunodeficiency virus type 1 integrase, sequence (Q7ZJM1 whole entry): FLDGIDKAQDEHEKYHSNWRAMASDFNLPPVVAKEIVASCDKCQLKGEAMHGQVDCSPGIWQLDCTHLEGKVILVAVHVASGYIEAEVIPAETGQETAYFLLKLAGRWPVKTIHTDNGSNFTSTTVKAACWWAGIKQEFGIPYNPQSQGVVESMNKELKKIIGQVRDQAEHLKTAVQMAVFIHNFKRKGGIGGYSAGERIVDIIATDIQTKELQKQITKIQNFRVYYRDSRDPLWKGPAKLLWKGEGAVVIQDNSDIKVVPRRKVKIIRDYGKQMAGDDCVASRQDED
Outline: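 IN expressed in E. coli BL21(DE3) by IPTG induction. 600 nM IN in HEPES pH 7.5, 10 mM MnCl2, 1 mM DTT, 10% glycerol, BSA, Brij-35 preincubated 10 min at room temperature with inhibitor or DMSO; 50 nM annealed 5'-biotin/3'-cy5 duplex DNA added, 2 h 37 °C. Product captured on streptavidin plate, washed, eluted with formamide, fluorescence read.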

[3] = test system: Human immunodeficiency virus 1; experiment: Antiviral activity against HIV1 3B infected in human CEM-SS cells assessed as inhibition of virus-induced cytopathic effect after 6 days by MTS assay; assay type: functional, organism-based; settings: Human immunodeficiency virus 1, 3B, 144 h
Outline: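 CEM-SS cells mixed with pre-titered HIV-1 IIIB (virus control wells lose 70–95% viability) in presence of compound, incubated 6 days; cytoprotection read by MTS or XTT dye reduction. Plates held cell, virus, compound toxicity and colorimetric controls; AZT positive control. EC50 = concentration inhibiting virus replication by 50%.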

[4] = Cytotoxicity against human CEM-SS cells after 6 days by MTS assay; assay type: cell-based; settings: read-out: TC50
[5] = Therapeutic index, ratio of TC50 for human CEM-SS cells to EC50 for HIV1 3B; assay type: cell-based; settings: read-out: TI
Outline: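 TI calculated as TC50/EC50 from the 6-day CEM-SS cytoprotection assay (HIV-1 IIIB; MTS or XTT dye reduction) and matching compound-only toxicity wells.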

[6] = biological target: Human immunodeficiency virus type 1 reverse transcriptase (Human immunodeficiency virus 1) (UniProt Q72547); experiment: Inhibition of HIV 3B reverse transcriptase at 10 uM using [3H]TTP as a tracer by scintillation counting
Outline: (§1)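 Resin-bound poly(A) template in scintillation format incubated with compound and [3H]-TTP tracer; reaction started by adding RT enzyme, run 3 h at 37 °C, quenched with stop buffer; incorporated [3H]-TTP counted 1 min per sample on a beta counter.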

[7] = biological target: Human immunodeficiency virus type 1 reverse transcriptase (Human immunodeficiency virus 1) (UniProt Q72547); experiment: Inhibition of HIV 3B reverse transcriptase at 100 uM using [3H]TTP as a tracer by scintillation counting; outline: as §1
[8] = test system: Human immunodeficiency virus 1; experiment: Antiviral activity against HIV1 3B infected in human CEM-SS cells assessed as reduction in virus-induced cytopathic effect at 10 uM after 6 days by MTS assay; assay type: functional

| IC50 [1] [µM] | IC50 [2] [µM] | inhibition [6] [%] | inhibition [7] [%] | SMILES | EC50 [3] [µM] | CC50 at 144 h [4] [µM] | selectivity ratio [5] | Activity [8] |
| --- | --- | --- | --- | --- | --- | --- | --- | --- |
| 0.71 | 16 | – | – | CCc1c(Cc2ccccc2)n(COCc2ccc(Cc3cccc(C(=O)/C=C(\O)C(=O)O)c3)cc2)c(=O)[nH]c1=O | 0.56 | 32 | 56 | – |
| – | > 100 | 0 | 0 | CC(C)c1c(Cc2ccccc2)[nH]c(=O)n(CCCCCCc2ccc(C(=O)/C=C(\O)C(=O)O)cc2)c1=O | – | – | – | 9% |
| – | 12 | 0 | 0 | CC(C)c1c(Cc2ccccc2)[nH]c(=O)n(CCCc2ccc(C(=O)/C=C(\O)C(=O)O)cc2)c1=O | – | – | – | 0.6% |
| – | 37 | 0 | 0 | CC(C)c1c(Cc2ccccc2)[nH]c(=O)n(CCCCc2ccc(C(=O)/C=C(\O)C(=O)O)cc2)c1=O | – | – | – | 0% |
| – | > 100 | 0 | 0 | CCc1c(Cc2ccccc2)nc(SCc2ccc(C(=O)/C=C(\O)C(=O)O)cc2)[nH]c1=O | – | – | – | inactive |

More lines, now with the values behind:

| SMILES | IC50 [1] [µM] | IC50 [2] [µM] | inhibition [6] [%] | inhibition [7] [%] | EC50 [3] [µM] | CC50 at 144 h [4] [µM] | selectivity ratio [5] | Activity [8] |
| --- | --- | --- | --- | --- | --- | --- | --- | --- |
| CCc1c(Cc2ccccc2)nc(SCc2ccc(Cc3cccc(C(=O)/C=C(\O)C(=O)O)c3)cc2)[nH]c1=O | – | > 100 | 0 | 0 | – | – | – | inactive |
| CCc1c(Cc2cc(C)cc(C)c2)n(COCc2ccc(Cc3cccc(C(=O)/C=C(\O)C(=O)O)c3)cc2)c(=O)[nH]c1=O | 0.028 | 14 | – | – | 0.014 | > 100 | > 710 | – |
| CC(C)c1c(Cc2ccccc2)n(COCCc2ccc(C(=O)/C=C(\O)C(=O)O)cc2)c(=O)[nH]c1=O | – | 7.4 | 100 | 100 | – | – | – | 100% |
| CC(C)c1c(Cc2ccccc2)[nH]c(=O)n(CCc2ccc(C(=O)/C=C(\O)C(=O)O)cc2)c1=O | – | 8 | 0 | 0 | – | – | – | 28% |
| CC(C)c1c(Cc2ccccc2)n(COCc2ccc(Cc3cccc(C(=O)/C=C(\O)C(=O)O)c3)cc2)c(=O)[nH]c1=O | 0.16 | 11 | – | – | 0.46 | > 100 | > 220 | – |
| Cc1cc(C)cc(Cc2c(C(C)C)c(=O)[nH]c(=O)n2COCc2ccc(Cc3cccc(C(=O)/C=C(\O)C(=O)O)c3)cc2)c1 | 0.1 | 22 | – | – | 0.17 | 96 | 560 | – |
| CC(C)c1c(Cc2ccccc2)n(COCCCc2ccc(C(=O)/C=C(\O)C(=O)O)cc2)c(=O)[nH]c1=O | – | 8.2 | 100 | 100 | – | – | – | 91% |
